This note sets out measurements from ChEMBL document CHEMBL3596186, “Synthesis and biological evaluation of diarylthiazole derivatives as antimitotic and antivascular agents with potent antitumor activity” (Bioorg Med Chem, 2015).

The source made the active and inactive calls. The calls are words filed in the database; no cut-off is given here.

Assay [1] has as its system HUVEC. The assay is described as follows: Antiproliferative activity against HUVEC after 48 hrs by MTT assay. Type of assay: cell-based. The following applies: Homo sapiens. In outline: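 HUVECs isolated from umbilical cord veins and grown in EBM-2 with growth factors at 37 °C, 5% CO2. Log-phase cells at 40,000-50,000 cells/mL exposed to a compound dilution series for 48 h. MTT added for 3 h, formazan dissolved in DMSO, absorbance read at 570 nm. IC50 taken from percent growth versus untreated control.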

Assay [2] deals with HCT-116. In words: Cell cycle arrest in human HCT116 cells assessed as accumulation at S phase at 0.5 uM after 24 hrs by flow cytometry (reference value: 25.66%). The class given is functional.
Assay [3] concerns HCT-116. In words: Induction of apoptosis in human HCT116 cells assessed as necrotic cells at 0.2 uM after 48 hrs by annexin V/propidium iodide staining-based flow cytometry (reference value: 3.49%). Type of assay: functional. On the technique in general: A flow cytometer gives signals particle by particle.
Assay [4] has as its system HepG2. In words: Induction of apoptosis in human HepG2 cells assessed as early apoptotic cells at 1 uM after 48 hrs by annexin V/propidium iodide staining-based flow cytometry (reference value: 0.87%). The class given is functional.
Assay [5] deals with HepG2. In words: Induction of apoptosis in human HepG2 cells assessed as viable cells at 0.2 uM after 24 hrs by annexin V/propidium iodide staining-based flow cytometry (reference value: 89.8%). The following applies: HepG2, 24 h, read-out: Activity. The class given is functional.
Assay [6] concerns HCT-116. The assay is described as follows: Induction of apoptosis in human HCT116 cells assessed as late apoptotic cells at 1 uM after 48 hrs by annexin V/propidium iodide staining-based flow cytometry (reference value: 1.71%). The class given is functional.
Assay [7] relates to HepG2. The assay is described as follows: Induction of apoptosis in human HepG2 cells assessed as late apoptotic cells at 0.2 uM after 24 hrs by annexin V/propidium iodide staining-based flow cytometry (reference value: 3.74%). The class given is functional.
Assay [8] deals with Tubulin (Homo sapiens) (UniProt P68371+Q9H4B7+P0DPH7+P68366+Q13509+Q71U36+P04350+Q3ZCM7+P07437+P68363+Q9BQE3+Q6PEY2+Q13885+Q9BVA1+Q9BUF5). In words: Binding affinity to tubulin in human HepG2 cells at 5 uM after 4 hrs by EBI competition assay. Type of assay: cell-based. In outline:
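HepG2 cells seeded at 500,000 cells/well, allowed to adhere, then treated with compound for 4 h. EBI added at 100 µM for 1.5 h. Cell extracts (about 20 µg protein) run on 10% SDS-PAGE, blotted to PVDF, probed with anti-β-tubulin, detected by ECL with GAPDH as loading control. Read-out is loss of the faster-migrating β-tubulin–EBI adduct band.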

The subject of assay [9] is HCT-116. The assay is described as follows: Induction of apoptosis in human HCT116 cells assessed as necrotic cells at 0.5 uM after 48 hrs by annexin V/propidium iodide staining-based flow cytometry (reference value: 3.49%). The class given is functional.
The test system of assay [10] is HepG2. The assay is described as follows: Induction of apoptosis in human HepG2 cells assessed as viable cells at 0.2 uM after 48 hrs by annexin V/propidium iodide staining-based flow cytometry (reference value: 89.8%). The following applies: HepG2, 48 h, read-out: Activity. Type of assay: functional.
The test system of assay [11] is HepG2. In words: Cell cycle arrest in human HepG2 cells assessed as accumulation at G2/M phase at 0.2 uM after 24 hrs by flow cytometry (reference value: 11.29%). The class given is functional.
For assay [12], the system named is A549. In words: Antiproliferative activity against human A549 cells after 48 hrs by MTT assay. The following applies: A549, 48 h. The class given is functional, cell-based. In outline:
(§1)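 HCT116, HepG2, SMMC-7721, SK-OV-3 and A2780s grown in DMEM; A549 and MCF-7 in RPMI-1640; all with 10% FBS and penicillin/streptomycin at 37 °C, 5% CO2. Log-phase cells at 40,000-50,000 cells/mL treated with graded concentrations for 48 h. MTT 3 h, DMSO solubilization, A570. IC50 from percent growth versus untreated control; mean ± SEM of ≥3 independent dose-response experiments.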

For assay [13], the system named is HepG2. The assay is described as follows: Induction of apoptosis in human HepG2 cells assessed as viable cells at 1 uM after 24 hrs by annexin V/propidium iodide staining-based flow cytometry (reference value: 89.8%). The class given is functional. The following applies: HepG2, 24 h, read-out: Activity.
For assay [14], the system named is HCT-116. The assay is described as follows: Cell cycle arrest in human HCT116 cells assessed as accumulation at G1 phase at 0.5 uM after 24 hrs by flow cytometry (reference value: 53.98%). Type of assay: functional.
Assay [15] concerns HUVEC. The assay is described as follows: Antimigratory activity against HUVEC after 24 hrs by phase contrast microscopy. Type of assay: functional, cell-based. The following applies: Homo sapiens. Put shortly: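 HUVEC monolayers grown overnight in 6-well plates, scratched with pipet tips, washed twice with PBS, then given fresh EBM2 with vehicle or compound. Imaged by phase contrast at 0 and 24 h (100×). Migrated cells counted manually in 3 separate fields; mean ± SD from three fields.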

The test system of assay [16] is HepG2. In words: Antimitotic activity in human HepG2 cells assessed as demolishment of microtubule at 0.5 uM after 24 hrs by DAPI staining-based immmunofluorescence assay. The class given is functional, cell-based. In outline: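 HepG2 cells seeded in 6-well plates and treated with compound. Fixed in 4% paraformaldehyde, permeabilized with 0.5% Triton X-100 in PBS, blocked 30 min in 5% goat serum at room temperature. Stained with monoclonal anti-α-tubulin 1 h at room temperature, then fluorescent secondary antibody, nuclei labelled with DAPI. Viewed by fluorescence microscopy.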

The subject of assay [17] is HepG2. The assay is described as follows: Induction of apoptosis in human HepG2 cells assessed as late apoptotic cells at 1 uM after 48 hrs by annexin V/propidium iodide staining-based flow cytometry (reference value: 3.74%). The class given is functional.
A short description of assay [18]: Antiproliferative activity against human HCC827 cells after 48 hrs by MTT assay. The class given is functional, cell-based. The following applies: HCC827, 48 h. Background: Tetrazolium assays rely on reduction of a dye to a coloured formazan, in cell work by metabolically active cells.
The nature of assay [19]: Antiproliferative activity against human […] cells after 48 hrs by MTT assay. Type of assay: functional, cell-based. In outline:
as §1

Assay [20] concerns SK-OV-3. In words: Antitumor activity against human SKOV3 cells xenografted in Balb/c athymic nude mouse assessed as tumor growth inhibition at 20 mg/kg, ip administered daily after 42 days. The following applies: SK-OV-3, ip, 1008 h, read-out: TGI. Type of assay: functional. In outline: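 Female Balb/C athymic nude mice, 5-6 weeks old, bearing s.c. right-flank SK-OV-3 xenografts implanted in HBSS. At about 100 mm3, groups of 6 given vehicle, 5-FU 10 mg/kg or compound 20 mg/kg i.p. daily. Tumors measured every 2 days (π/6 × L × W²); inhibition = (1 − treated/control tumor weight) × 100%.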
A general note: In xenograft studies the graft and the host belong to different species.

In assay [21] the test system is HCT-116. In words: Induction of apoptosis in human HCT116 cells assessed as late apoptotic cells at 0.5 uM after 48 hrs by annexin V/propidium iodide staining-based flow cytometry (reference value: 1.71%). The class given is functional.
Assay [22] has as its system HepG2. The assay is described as follows: Cell cycle arrest in human HepG2 cells assessed as accumulation at S phase at 1 uM after 24 hrs by flow cytometry (reference value: 23.97%). Type of assay: functional.
For assay [23], the system named is HCT-116. In words: Antitumor activity against human HCT116 cells xenografted in ip dosed Balb/c athymic nude mouse assessed as tumor growth inhibition administered daily. The class given is functional, organism-based. In outline: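 Female Balb/C athymic nude mice, 5-6 weeks old, implanted s.c. in the right flank with HCT116 cells in 100 µL HBSS. Tumor volume (π/6 × L × W²) and body weight measured every 2 days. Inhibition = (1 − treated/control tumor weight) × 100%.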

The nature of assay [24]: Inhibition of pig microtubule polymerization after 30 mins by turbidimetric assay. Also on record: species or system Sus scrofa. Put shortly: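 Porcine-brain MAP-rich tubulin at 3 mg/mL preincubated 30 min at 4 °C in 0.1 M PIPES pH 6.9, 2 mM MgCl2, 0.5 mM EGTA. Compounds added 2 min before the run, then 1 mM GTP. Turbidity followed kinetically at 340 nm at 37 °C; assembly IC50 derived by Hamel's method.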

As usually defined, the IC50 is the concentration needed to halve the response being measured. On to `CCOc1ccc(-c2nc(N)sc2-c2cc(OC)c(OC)c(OC)c2)cc1`, for which the IC50 turned out to be 40.2 nM in [1]; 84 nM in assay [12]; 97 nM in [18]; 23 nM in [19]; 2740 nM in assay [24]. Besides, the Activity in assay [2] was 20.51%; in [3] it was 5.36%; in assay [4] it was 74%; in assay [6], 32.6%; in assay [7], 6.51%; in assay [9], 4.36%. For the same molecule, the Activity in [11] was 19.56%; in [14], 11.45%; in assay [15], “Dose-dependent effect”; in [17], 2.67%; in [21], 26.2%; in assay [22] it was 7.43%. The Activity result in assay [23] was “Dose-dependent effect”. The figures for the viability at 0.2 µM in assay [5] and in [10] were 81.8% and 28.5%, respectively. Moreover, the outcome in assay [8] was inactive. Also, the viability at 1 µM in [13] worked out at 65.4%. The outcome in assay [16] was Active. Further, the inhibition in vivo at 20 mg/kg in [20] stood at 49.6%.
